Assay outcomes (PubChem BioAssay)
A selection: hits, their analogues and other compounds. The true share with any hit is near 2.4%.
HTRA1 inhibitor = blocks human HTRA1 serine peptidase | inhibition, % at 5.96 µM | recombinant HTRA1, FP-rhodamine activity-based probe, fluorescence polarization | 340,000 compounds, 0.5% hits | AID 504803 | Q92743; in the data active means inhibition above about 36%;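 further: 0% = enzyme with DMSO and 100% = wells lacking enzyme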
PRMT1 FP inh = PRMT1 (human) inhibition, primary screen; recombinant PRMT1, activity-based probe fluorescence polarization; inhibition, % at 2.79 µM; 370,000 compounds, 1.3% hits;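 active means inhibition above about 21% made by adding two undisclosed values, limit read from the data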
SIAE inh = blocks human sialic acid acetylesterase; Q9HAT2; SIAE FP-Rh probe binding, fluorescence polarization; inhibition, % at 9.66 µM; 370,000 compounds, 0.69% hits; AID 1053197;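 active means inhibition above a cutoff: mean of compounds within the control limits plus 3 SD of those, cut at about 17% in these data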;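 further: 0% = plate median of compound wells and 100% = probe without SIAE protein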
Target sequence (Q9HAT2 whole entry, looked up): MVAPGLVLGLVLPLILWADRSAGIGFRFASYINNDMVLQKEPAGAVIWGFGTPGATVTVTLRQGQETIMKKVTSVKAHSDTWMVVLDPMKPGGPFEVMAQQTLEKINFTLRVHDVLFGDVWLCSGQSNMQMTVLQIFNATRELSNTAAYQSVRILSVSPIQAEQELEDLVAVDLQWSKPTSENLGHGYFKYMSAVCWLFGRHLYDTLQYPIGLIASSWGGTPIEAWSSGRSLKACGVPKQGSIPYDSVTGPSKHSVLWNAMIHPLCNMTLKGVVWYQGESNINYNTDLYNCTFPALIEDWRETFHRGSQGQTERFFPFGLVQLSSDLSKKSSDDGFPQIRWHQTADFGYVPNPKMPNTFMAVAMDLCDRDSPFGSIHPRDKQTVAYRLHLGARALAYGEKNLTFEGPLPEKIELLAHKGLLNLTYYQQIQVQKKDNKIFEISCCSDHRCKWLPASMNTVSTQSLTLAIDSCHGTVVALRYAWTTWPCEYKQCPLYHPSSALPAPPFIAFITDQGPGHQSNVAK
GASC-1 inh = blocks human GASC-1 demethylase activity; GST-JMJD2C(1-420) H3K9me3 demethylation, DELFIA europium; inhibition, % at 2.35 µM; 330,000 compounds, 0.069% hits; AID 2099;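 active means more than half of a compound's replicate wells show inhibition beyond 50%, single wells judged on their own value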;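 further: signal counts dimethyl H3K9 product captured on neutravidin plate; 0% = median of DMSO wells and 100% = 0.3 times that DMSO median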
ABHD4 inh = inhibitors of mouse ABHD4. Q8VD66. 370,000 compounds, 0.54% hits. purified mABHD4, FP-Rh probe fluorescence polarization. inhibition, % at 8.92 µM. AID 720543;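 active means inhibition exceeding the mean over every tested compound plus 3 SD, cut at about 30% in these data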;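 further: 0% = plate median of compound wells and 100% = S159A mutant with DMSO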
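Test system: mouse ABHD4 enzyme, wild type. Reagent: FP-Rh fluorescent activity-based probe, added after compound pre-incubation. Timing: pre-incubation 45 min, probe exposure 60 min, at 25 °C. Technique: FP readout, ex 525 nm / em 598 nm. Benchmarks: high control S159A mutant with DMSO, low control median of compound wells.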
PRMT1 inh conf = confirmation of human PRMT1 inhibitors; shares compounds with PRMT1 FP inh; recombinant His-PRMT1, activity-based probe fluorescence polarization; inhibition, % at 2.79 µM; 3,300 compounds, 42% hits;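 active means mean inhibition across replicates above the hit cutoff derived for the earlier primary screen, cut at about 22% in these data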
* = called active by the depositor; . = no result given.

SMILES	HTRA1 inhibitor	PRMT1 FP inh	SIAE inh	GASC-1 inh	ABHD4 inh	PRMT1 inh conf
COc1cccc(S(=O)(=O)Nc2ccc(C(=O)NCc3ccco3)cc2)c1	2	1	5	-5	-13	.
CCOc1ccc2nc(/N=C/c3nc(-c4ccc(Br)cc4)oc3O)sc2c1	-14	-2	-12	1	7	.
O=C1CC(N2CCN(c3ccc(Cl)cc3)CC2)C(=O)N1c1ccccc1 (stereo unspecified)	9	11	-9	17	-7	.
CCCCOCCCNC(=O)C[C@H]1C[C@@]2(C(=O)OC)C(=C[C@H](C(C)C)O[C@@H]2C2CC2)N(CCc2ccc(OC)c(OC)c2)C1=O	.	0	5	.	-5	.
O=[n+]1c2c(n([O-])c3cc(F)c(N4CCCC4)cc31)CCCC2	-2	46*	-2	0	3	48*
O=C(Nc1ccc2c(c1)OCCO2)C1c2ccccc2OCC(=O)N1CCc1c[nH]c2ccccc12 (stereo unspecified)	.	-4	6	.	-2	.
S=c1[nH]nc(COc2ccc(Cl)cc2)n1-c1ccc(Cl)cc1	-11	28*	4	16	-4	17
Cc1ccc(S(=O)(=O)CCSC(=N)N)cc1	4	25*	3	7	-1	7
C=Cc1ccc(CC2(C)C(=O)Nc3ccc(-c4cccnc4)cc32)cc1 (stereo unspecified)	.	9	-6	.	-20	.
COc1ccc(OC)c(CN2C(=O)CCCCC2(C)c2nnnn2C2CCCC2)c1 (stereo unspecified)	.	0	-4	.	2	.
O=C(N/N=C/c1cc(Br)c(Br)o1)c1ccc2c(c1)OCCO2	5	9	7	6	6	.
CN1CCN(C(=O)CCN2C(=O)/C(=C\c3ccccc3F)SC2=S)CC1	-6	28*	-6	-4	-47	6
O=C(NC(=S)NC1CCSC1=O)c1ccccc1 (stereo unspecified)	-5	30*	4	8	0	9
Cc1ccc(CN(C)C(=O)c2ccc3c(c2)NC(=O)CS3)o1	3	40*	10	-7	5	5
CCOC(=O)[C@@]12CCC3=C1N(CCC3)C(=O)[C@H](CC(=O)NCc1ccc(C)o1)C2	.	-2	5	.	2	.
Cc1nn(C)cc1-c1csc(N)n1	10	-1	7	7	-6	.
COC(=O)[C@@]12C[C@@H](CC(=O)NCC3CCCCC3)C(=O)N(Cc3ccccc3)C1=CCC(C)(C)C2	.	-2	4	.	4	.
Cc1nc2scc(-c3ccccc3)c2c(=O)n1N=C1C=CC(=O)C=C1	.	90*	16	-7	10	94*
COC(=O)c1ccc(N2CN=C(c3ccc(C)cc3)NC2=S)cc1	-18	35*	-12	-4	-1	-6
COc1ccccc1-c1cc2nc(-c3ccccc3)cc(N3CCN(C(=O)c4ccco4)CC3)n2n1	-75	-2	-18	.	-21	.
Cc1nc2sc(C(=O)NCc3nccs3)c(N)c2c(C)c1Cl	.	4	-1	.	1	.
Cc1cc(S(=O)(=O)Nc2ccc(N3CCOCC3)cc2)ccc1Br	-6	29*	10	-41	1	4
Cc1cc(C)nc(Sc2nc(Cl)nc(N(c3ccccc3)c3ccccc3)n2)n1	1	59*	2	38	-16	10
O=C1C=C(NNC(=O)c2ccncc2)CC(c2ccccc2)C1 (stereo unspecified)	8	63*	0	-31	-1	2
Cc1cccc(C)c1NC(=O)COC(=O)CCc1c[nH]c2ccccc12	1	30*	6	5	10	-1
SMILES	HTRA1 inhibitor	PRMT1 FP inh	SIAE inh	GASC-1 inh	ABHD4 inh	PRMT1 inh conf
CC1(C)CC(=O)C2=C(C1)OC(N)=C(C#N)[C@@H]2c1ccccc1[N+](=O)[O-]	0	44*	-3	-23	-8	0
Cc1cccc(NC(=O)COC(=O)CCc2c[nH]c3ccccc23)c1C	5	2	2	-34	-2	.
Cc1ccc(C(=O)N/C(=C/c2ccco2)C(=O)N2CCCCCC2)cc1	-5	10	5	12	15	.
CC(C)n1ncc2c(C(=O)Nc3ccccc3SCC(N)=O)cc(C3CC3)nc21	-19	80*	-4	.	-6	-3
CC(C)C[C@@H]1COc2cccc(F)c2S(=O)(=O)N1C	.	-2	2	.	2	.
COc1ccc(C(=O)NCC23C=CC(O2)C2C(=O)N(Cc4ccccc4)C(=O)C23)cc1 (stereo unspecified)	3	54*	3	-1	0	7
CCc1c(C(=O)Nc2ccccc2)c(C)[nH]c(=S)c1C#N	-9	43*	-5	-4	-4	88*
